Experimental data: ChEMBL document CHEMBL1131019, “Minimal-size, constrained corticotropin-releasing factor agonists with i-(i+3) Glu-Lys and Lys-Glu bridges” (1998)

Experiments:
Assay type in all cases: functional, Pituitary gland cell
Rattus norvegicus [1] = species on record: Rattus norvegicus; assay: Percent in vito intrinsic activity (IA) was evaluated in pituitary cell culture assay
Procedure, shortened: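 ACTH release assay in cultured rat anterior pituitary cells from male Sprague–Dawley rats: 3-day culture, 1 h preincubation in 0.1% BSA medium, 3 h peptide exposure, ACTH in medium by radioimmunoassay. Intrinsic activity = ACTH released at maximal analogue dose divided by ACTH released at maximal CRF dose, ×100.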

Rattus norvegicus [2] = species on record: Rattus norvegicus; assay: In vitro for agonist activity by measuring release of ACTH by rat pituitary cells in culture relative to human Corticotropin-Releasing factor (CRF)
Procedure, shortened: (§1)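 Male Sprague–Dawley rat anterior pituitary cells, collagenase-dissociated, plated at 0.16 × 10⁶ cells/well in 2% FBS medium. After 3 days, washed into 0.1% BSA medium, preincubated 1 h, washed again, then exposed to peptide for 3 h. Medium ACTH measured by radioimmunoassay.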

Rattus norvegicus [3] = species on record: Rattus norvegicus; assay: Agonist activity by measuring release of ACTH by rat pituitary cells in culture relative to ovine Corticotropin-Releasing factor (CRF); procedure, shortened: as §1

| SMILES | IA (Rattus norvegicus [1]) | Potency (Rattus norvegicus [2]) | Potency (Rattus norvegicus [3]) |
| --- | --- | --- | --- |
| CCCC[C@H](NC(=O)[C@H](CCC(=O)O)NC(=O)[C@H](CC(C)C)NC(=O)[C@H](CCCC)NC(=O)[C@H](CCC(=O)O)NC(=O)[C@H](CCCN=C(N)N)NC(=O)[C@H](CC(C)C)NC(=O)[C@H](CC(C)C)NC(=O)[C@H](Cc1c[nH]cn1)NC(=O)[C@@H](Cc1ccccc1)NC(=O)[C@@H](NC(=O)[C@H](CC(C)C)NC(=O)[C@H](CC(=O)O)NC(=O)[C@H](CC(C)C)NC(C)=O)[C@@H](C)O)C(=O)N[C@@H](C)C(=O)N[C@@H](CCCCN)C(=O)N[C@@H](C)C(=O)N[C@@H](CCC(=O)O)C(=O)N[C@@H](CCC(N)=O)C(=O)N[C@@H](CCC(=O)O)C(=O)N[C@@H](C)C(=O)N[C@@H](CCC(=O)O)C(=O)N1C(=O)[C@H](C)NC(=O)[C@H](C)NC(=O)[C@@H](N)CCC(=O)NCCCC[C@H]1C(=O)N[C@@H](CC(N)=O)C(=O)N[C@@H](CCCN=C(N)N)C(=O)N[C@@H](CC(C)C)C(=O)N[C@@H](CC(C)C)C(=O)N[C@@H](CC(C)C)C(=O)N[C@@H](CCC(=O)O)C(=O)N[C@@H](CCC(=O)O)C(=O)N[C@@H](C)C(N)=O | 93% | 0.073 |  |
| CCCC[C@H](NC(=O)[C@H](CCC(=O)O)NC(=O)[C@H](CC(C)C)NC(=O)[C@@H](NC(=O)[C@H](CCC(=O)O)NC(=O)[C@H](CCCN=C(N)N)NC(=O)[C@H](CC(C)C)NC(=O)[C@@H]1CCC(=O)NCCCC[C@H](NC(=O)[C@H](CC(C)C)NC(=O)[C@H](CC(=O)O)NC(=O)[C@H](CC(C)C)NC(=O)[C@H](CO)NC(=O)[C@@H](NC(=O)[C@@H]2CCCN2C(=O)[C@@H]2CCCN2C(C)=O)[C@@H](C)CC)C(=O)N[C@H](Cc2ccccc2)C(=O)N[C@@H](Cc2c[nH]cn2)C(=O)N1)C(C)C)C(=O)N[C@@H](C)C(=O)N[C@@H](CCCN=C(N)N)C(=O)N[C@@H](C)C(=O)N[C@@H](CCC(=O)O)C(=O)N[C@@H](CCC(N)=O)C(=O)N[C@@H](CC(C)C)C(=O)N[C@@H](C)C(=O)N[C@@H](CCC(N)=O)C(=O)N[C@@H](CCC(N)=O)C(=O)N[C@@H](C)C(=O)N[C@@H](Cc1c[nH]cn1)C(=O)N[C@@H](CO)C(=O)N[C@@H](CC(N)=O)C(=O)N[C@@H](CCCN=C(N)N)C(=O)N[C@@H](CCCCN)C(=O)N[C@@H](CC(C)C)C(=O)N[C@@H](CCCC)C(=O)N[C@@H](CCC(=O)O)C(=O)N[C@H](C(=O)N[C@H](C(N)=O)[C@@H](C)CC)[C@@H](C)CC |  |  | 0.0004 |
| CCCC[C@H](NC(=O)[C@H](CCCN=C(N)N)NC(=O)[C@H](CC(C)C)NC(=O)[C@H](CC(C)C)NC(=O)[C@H](CCC(=O)O)NC(=O)[C@H](CC(C)C)NC(=O)[C@H](CC(C)C)NC(=O)[C@H](CC(C)C)NC(=O)[C@H](CC(=O)O)NC(=O)[C@@H](NC(=O)[C@H](CO)NC(=O)[C@@H](NC(=O)[C@@H]1CCCN1C(=O)[C@@H]1CCCN1C(=O)CNC(=O)[C@H](CCC(=O)O)NC(=O)[C@@H]1CCCN1)[C@@H](C)CC)[C@@H](C)CC)C(=O)N[C@@H](CCCC)C(=O)N[C@H](C(=O)N[C@@H](CCC(=O)O)C(=O)N[C@H](C(=O)N[C@@H](CCC(=O)O)C(=O)N[C@@H](CCCCN)C(=O)N[C@@H](CCC(N)=O)C(=O)N[C@@H](CCC(=O)O)C(=O)N[C@@H](CCCCN)C(=O)N[C@@H](CCC(=O)O)C(=O)N[C@@H](CCCCN)C(=O)N1C(=O)[C@@H](C)NC(=O)[C@H](CCC(N)=O)NC(=O)[C@@H](N)CCC(=O)NCCCC[C@H]1C(=O)N[C@H](CC(N)=O)C(=O)N[C@H](CC(N)=O)C(=O)N[C@H](CCCN=C(N)N)C(=O)N[C@H](CC(C)C)C(=O)N[C@H](CC(C)C)C(=O)N[C@H](CC(C)C)C(=O)N[C@H](CC(=O)O)C(=O)N[C@@H](C(=O)N[C@@H](C(N)=O)[C@H](C)CC)[C@H](C)O)[C@@H](C)CC)[C@@H](C)CC |  |  | 5.73 |
| CCCC[C@H](NC(=O)[C@H](CCC(=O)O)NC(=O)[C@H](CC(C)C)NC(=O)[C@@H](NC(=O)[C@H](CCC(=O)O)NC(=O)[C@H](CCCN=C(N)N)NC(=O)[C@H](CC(C)C)NC(=O)[C@@H]1CCCCNC(=O)CC[C@H](NC(=O)[C@H](CC(C)C)NC(=O)[C@H](CC(=O)O)NC(=O)[C@H](CC(C)C)NC(=O)[C@H](CO)NC(=O)[C@@H](NC(=O)[C@@H]2CCCN2C(=O)[C@@H]2CCCN2C(C)=O)[C@@H](C)CC)C(=O)N[C@H](Cc2ccccc2)C(=O)N[C@@H](Cc2c[nH]cn2)C(=O)N1)C(C)C)C(=O)N[C@@H](C)C(=O)N[C@@H](CCCN=C(N)N)C(=O)N[C@@H](C)C(=O)N[C@@H](CCC(=O)O)C(=O)N[C@@H](CCC(N)=O)C(=O)N[C@@H](CC(C)C)C(=O)N[C@@H](C)C(=O)N[C@@H](CCC(N)=O)C(=O)N[C@@H](CCC(N)=O)C(=O)N[C@@H](C)C(=O)N[C@@H](Cc1c[nH]cn1)C(=O)N[C@@H](CO)C(=O)N[C@@H](CC(N)=O)C(=O)N[C@@H](CCCN=C(N)N)C(=O)N[C@@H](CCCCN)C(=O)N[C@@H](CC(C)C)C(=O)N[C@@H](CCCC)C(=O)N[C@@H](CCC(=O)O)C(=O)N[C@H](C(=O)N[C@H](C(N)=O)[C@@H](C)CC)[C@@H](C)CC |  |  | 1.4 |
| CC[C@H](C)[C@H](NC(=O)[C@H](CO)NC(=O)[C@H](CC(C)C)NC(=O)[C@H](CO)NC(=O)[C@H]1CCCN1C(=O)[C@H](CC(N)=O)NC(=O)[C@@H](N)CC(=O)O)C(=O)N[C@@H](CC(=O)O)C(=O)N[C@@H](CC(C)C)C(=O)N[C@H](C(=O)N[C@@H](Cc1ccccc1)C(=O)N[C@@H](Cc1c[nH]cn1)C(=O)N[C@@H](CC(C)C)C(=O)N[C@@H](CC(C)C)C(=O)N[C@@H](CCCN=C(N)N)C(=O)N[C@H](C(=O)N[C@@H](CC(C)C)C(=O)N[C@@H](CC(C)C)C(=O)N[C@@H](CCC(=O)O)C(=O)N[C@@H](CC(C)C)C(=O)N[C@@H](C)C(=O)N[C@@H](CCCN=C(N)N)C(=O)N[C@H](C(=O)N[C@@H](CCC(N)=O)C(=O)N[C@@H](CO)C(=O)N[C@@H](CCC(N)=O)C(=O)N[C@@H](CCCN=C(N)N)C(=O)N[C@@H](CCC(=O)O)C(=O)N[C@@H](CCCN=C(N)N)C(=O)N[C@@H](C)C(=O)N[C@@H](CCC(=O)O)C(=O)N[C@@H](CCC(N)=O)C(=O)N[C@@H](CC(N)=O)C(=O)N[C@@H](CCCN=C(N)N)C(=O)N[C@H](C(=O)N[C@H](C(=O)N[C@@H](Cc1ccccc1)C(=O)N[C@@H](CC(=O)O)C(=O)N[C@@H](CO)C(=O)N[C@H](C(N)=O)C(C)C)[C@@H](C)CC)[C@@H](C)CC)[C@@H](C)O)[C@@H](C)O)[C@@H](C)O (stereo in doubt; 37) |  | 2.9 |  |
